Screening data from PubChem BioAssay.
The list is not random: actives were taken first. Their share in the collection is about 1.5%.
DAGLB inhibitor: DAGLB lipase inhibitors, primary screen, biochemical, fluorescence, HTS. HEK293T DAGLB membrane lysate, EnzChek fluorogenic substrate. AID 504411, 2011. inhibition, % at 5.17 µM. Diacylglycerol lipase-beta (Homo sapiens), Q8NCG7. hit rate 0.059% among 340,000; in the data active = inhibition above about 34%;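 note: 0% = enzyme with vehicle and 100% = wells lacking enzyme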
ABHD4 inh: ABHD4 inhibitors, primary screen, biochemical, fluorescence polarization, mouse | hit rate 0.54% among 370,000 | purified mABHD4, FP-Rh probe fluorescence polarization | (Lyso)-N-acylphosphatidylethanolamine lipase (Mus musculus), Q8VD66 | inhibition, % at 8.92 µM;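 active = inhibition exceeding the mean over every tested compound plus 3 SD, cut at about 30% in these data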;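 note: 0% = plate median of compound wells and 100% = S159A mutant with DMSO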
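Material: mouse ABHD4 enzyme, wild type; Benchmarks: S159A mutant high control, sample median low control; Buffer or medium: HEPES pH 7.0, NaCl, Pluronic buffer; Signal: fluorescence polarization; Read-out: percent inhibition of probe binding, normalized to plate controls; Timing: pre-incubation 45 min, probe exposure 60 min, at 25 °C; Dosing: 8.92 µM, single dose.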
TCR-CD3 inh: inhibitors of human TCR-CD3 interaction, primary screen, biochemical, fluorescence, TAMRA-labeled TCR probe | inhibition, % at 9.4 µM | hit rate 0.37% among 360,000 | T-cell receptor (TCR);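 note: recombinant mutant TCR 2C K166C tagged with TAMRA read by polarization; 0% = receptor in buffer alone and 100% = receptor with positive control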
SIAE primary: human SIAE inhibitors, primary screen, biochemical, fluorescence polarization, FP-Rh probe, 1536-well HTS | Sialate O-acetylesterase (Homo sapiens), Q9HAT2 | SIAE FP-Rh probe binding | inhibition, % at 9.66 µM | hit rate 0.69% among 370,000 | AID 1053197, 2014;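 active = inhibition above a cutoff: mean of compounds within the control limits plus 3 SD of those, cut at about 17% in these data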;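 note: 0% = plate median of compound wells and 100% = probe without SIAE protein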
Target sequence (Q9HAT2 whole entry, looked up): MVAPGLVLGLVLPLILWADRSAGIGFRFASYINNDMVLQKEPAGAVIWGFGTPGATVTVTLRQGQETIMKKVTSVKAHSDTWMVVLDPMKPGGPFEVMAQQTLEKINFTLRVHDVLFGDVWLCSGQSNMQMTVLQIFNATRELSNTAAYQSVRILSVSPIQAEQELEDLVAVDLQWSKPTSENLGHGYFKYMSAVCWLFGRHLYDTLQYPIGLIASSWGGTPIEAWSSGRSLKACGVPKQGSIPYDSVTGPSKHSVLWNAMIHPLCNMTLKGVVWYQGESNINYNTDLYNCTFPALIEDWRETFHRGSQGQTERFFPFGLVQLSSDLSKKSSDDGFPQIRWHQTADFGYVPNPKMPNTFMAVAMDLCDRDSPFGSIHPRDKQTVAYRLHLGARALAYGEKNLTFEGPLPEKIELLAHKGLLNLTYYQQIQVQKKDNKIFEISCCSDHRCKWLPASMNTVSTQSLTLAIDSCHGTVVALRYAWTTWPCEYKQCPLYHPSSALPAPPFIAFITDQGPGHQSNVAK
HTRA1 inhibitor: HTRA1 serine protease inhibitors, primary screen, biochemical, fluorescence polarization, HTS | Q92743 | recombinant HTRA1, FP-rhodamine activity-based probe | inhibition, % at 5.96 µM | hit rate 0.5% among 340,000; in the data active = inhibition above about 36%;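 note: 0% = enzyme with DMSO and 100% = wells lacking enzyme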
BSA TAMRA ctr: compounds interfering with TAMRA-BSA probe, counter-screen for TCR-CD3 interaction inhibitor project, biochemical, fluorescence, TAMRA-labeled BSA | hit rate 10% among 1,200 | AID 652035, 2013 | shares compounds with TCR-CD3 inh | inhibition, % at 9.4 µM | TAMRA-labeled BSA probe fluorescence counterscreen; in the data active = inhibition above about 23%;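 note: 0% = buffer low control and 100% = reference high control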
TCR-CD3 inh conf: TCR-CD3 interaction inhibitors, retest, confirmation, biochemical, fluorescence, TAMRA-labeled TCR probe; inhibition, % at 9.4 µM; shares compounds with TCR-CD3 inh; TAMRA-labeled TCR probe fluorescence binding assay; hit rate 48% among 1,200
* hit, by the source's call; x = not tested or not shown. Cut-off read from the data, not from the text of the source, unless noted: active = inhibition above about 19%; inactive = the rest.

SMILES | DAGLB inhibitor | ABHD4 inh | TCR-CD3 inh | SIAE primary | HTRA1 inhibitor | BSA TAMRA ctr | TCR-CD3 inh conf
N#Cc1c(/N=C/c2cccs2)sc2c1CCCCC2 | -1.2 | 4.1 | -1.0 | 4.5 | -0.9 | x | x
CCN(c1ccccc1)S(=O)(=O)c1cc(NC(=O)CSc2n[nH]c(=O)[nH]c2=O)ccc1Cl | -3.6 | -84.7 | 65.8* | -48.9 | -53.6 | 23.1* | 55.7*
O=C1CC(=O)NC(SCC(=O)Nc2ccccc2[N+](=O)[O-])=N1 | 3.5 | 20.2 | 25.9* | 16.1 | 4.9 | -11.6 | 15.1
Cc1ccc(C(=O)N2CCN(c3cccc(C)c3C)CC2)o1 | -2.2 | 2.0 | 32.7* | 1.8 | -6.9 | 3.1 | -0.6
CC(C)(C)N=Cc1c(O)ccc2oc3c(c12)CCCC3 | -0.1 | 7.1 | -1.8 | 12.3 | 10.2 | x | x
Cc1cccc(C=NNc2cc(C)c3cccc(C)c3n2)n1 | x | 0.1 | 0.3 | 2.5 | x | x | x
Nc1c(Cl)ncnc1N/N=C/c1ccnc2ccccc12 | 3.6 | 3.8 | 16.3 | 9.2 | 13.9 | x | x
Cc1nc(N)sc1-c1csc(Nc2ncccn2)n1 | 4.5 | 10.9 | 19.6* | 6.9 | 15.7 | 14.8 | 20.4*
Cc1cc2cc(CNC(=O)c3ccc(S(=O)(=O)N4CCCCC4)cc3)ccc2[nH]1 | 1.2 | 24.3 | 19.5* | -1.4 | -11.9 | -2.4 | -2.1
Cc1ccc(-c2nn(-c3ccccc3)cc2C(=O)Nc2ccc(C)c(S(=O)(=O)N3CCOCC3)c2)cc1 | -8.8 | -12.5 | 69.2* | -7.4 | -32.5 | 29.8* | 60.4*
Cc1cc(C(=O)C(C)OC(=O)c2ccc(NC(=O)CC#N)cc2)c(C)n1-c1ccc(OC(F)F)cc1 (configuration not stated) | -7.7 | -46.3 | 24.2* | -58.7 | -60.9 | 5.2 | 18.2
Cc1cc2cc(CNC(=O)c3ccc(S(=O)(=O)N(C)C)cc3)ccc2n1C | 8.2 | 14.4 | 25.3* | 14.6 | 11.1 | 2.9 | 2.0
CCCCCCC(=O)NC1CCCCN(Cc2cccc(Cl)c2)C1=O (configuration not stated) | x | 0.2 | x | 7.1 | x | x | x
O=C(CSc1nnc(-c2ccccc2)n1-c1ccccc1)Nc1ccc(Oc2ccccc2)cc1 | x | -1.1 | x | 9.9 | x | x | x
Nc1[nH]c(C(=O)c2ccc(Br)cc2)c(-c2ccccn2)c1C(=O)NCCc1c[nH]c2ccccc12 | x | 27.5 | -4.3 | 6.0 | x | x | x
O=C(COC(=O)c1cc(-c2cccs2)nn1-c1ccccc1)Nc1ccc(Cl)c([N+](=O)[O-])c1 | -2.5 | -19.4 | 44.8* | -62.5 | -38.8 | -12.3 | -5.4
COc1ccc(S(=O)(=O)N2CCCC2)cc1OC | -2.5 | 9.8 | -2.4 | 6.6 | -4.6 | x | x
CC(C)(C)N(C=C(Cl)Cl)C(=O)NC1CCCCC1 | -2.8 | -5.4 | 2.0 | -1.8 | -1.8 | x | x
CCCCCCN1CCN(C2CN(Cc3cn(Cc4ccc(C(F)(F)F)cc4)nn3)S(=O)(=O)C2)CC1 (configuration not stated) | x | -1.5 | 1.7 | -1.1 | x | x | x
COc1ccc(Nc2ccc(S(=O)(=O)N3CCCCC3)cc2[N+](=O)[O-])cc1 | 3.9 | 3.6 | 2.3 | 5.3 | 14.0 | x | x
COC(=O)[C@]12C[C@H](CC(=O)NCC3CCCCC3)C(=O)N(CCC3=CCCCC3)C1=C[C@H](COCc1ccccc1)O[C@@H]2C | x | 1.0 | -0.6 | -1.3 | x | x | x
Cc1ccc(CN2CCN(Cc3c[nH]c4ccccc34)CC2CCO)o1 (configuration not stated) | 0.4 | 0.1 | -1.2 | 4.1 | -4.2 | x | x
COc1ccc(-c2cc(CNc3nc4cc(-c5ccccc5C)sc4c(=O)n3C)on2)cc1 | x | -20.1 | 30.5* | -51.2 | x | 8.4 | 12.4
COc1ccccc1-c1nnc(SCC(=O)N2CCCC2)o1 | -1.3 | 1.1 | 21.1* | 7.6 | -7.6 | 0.9 | 18.6
COC(=O)c1cc(S(=O)(=O)N2CCN(C(C)=O)CC2)cn1C | x | 2.8 | x | -1.3 | x | x | x
SMILES | DAGLB inhibitor | ABHD4 inh | TCR-CD3 inh | SIAE primary | HTRA1 inhibitor | BSA TAMRA ctr | TCR-CD3 inh conf
O=C(NNC(=O)c1ccccc1O)c1ccc(Cl)c(S(=O)(=O)N2CCCCC2)c1 | 4.8 | 13.1 | 27.0* | 8.1 | 35.3 | -10.0 | 19.8*
CN(CC(=O)Nc1ccc(Cl)cc1)C(=O)c1cc(-c2cccs2)nn1-c1ccccc1 | -4.1 | 0.0 | 3.5 | -12.8 | -41.4 | x | x
N#CC1=C(SCc2ccccc2)NC(=O)CC1c1ccccc1 (configuration not stated) | -1.2 | 3.2 | -1.7 | 0.9 | -2.7 | x | x
CCOc1ccc(CNc2ccc(S(N)(=O)=O)cc2)cc1 | -2.0 | -1.0 | 152.4* | 7.4 | -4.7 | -0.2 | 0.8
CC(C)(C)c1cc(C(=O)N/N=C/c2ccc(F)cc2)n(-c2ccccc2)n1 | -2.7 | -5.0 | -1.8 | 1.4 | -21.4 | x | x
Cc1cc2cc(CNC(=O)c3cccc([N+](=O)[O-])c3)ccc2n1C | -0.9 | 27.5 | 26.4* | 5.0 | -0.2 | 3.4 | 4.2
O=C(O)C1CSC(c2ccco2)N1 (configuration not stated) | 1.0 | 14.9 | 21.0* | 7.5 | 11.1 | -2.7 | 16.8
CCc1c(C)sc(NC(=O)OC)c1C(=O)N1CCCCC1 | 2.2 | 15.1 | 19.4* | 8.1 | 12.1 | 20.5 | 17.1
COC(=O)C1=C(CSc2nc3c(cc2C#N)CN(C)CC3)OC(N)=C(C#N)C1c1ccc(F)cc1 (configuration not stated) | 3.9 | 14.2 | 19.7* | 6.7 | 18.7 | -3.3 | 0.5
COc1ccc2c(c1)[C@@H](NC(=O)c1ccncc1)[C@H](C)[C@H]2c1ccccc1 | x | -6.7 | 2.0 | -0.7 | x | x | x
COC(=O)[C@@]12CCCCC=C1N(CCc1ccc(Cl)cc1)C(=O)[C@H]2CC(=O)NCCc1ccccc1OC | x | -1.1 | x | -5.1 | x | x | x
S=C(NCC1CCCCC1)OC1CCC12CCC(c1ccccc1)CC2 (configuration not stated) | x | -2.1 | x | 0.2 | x | x | x
CCCCOCCCNC(=O)C[C@H]1C[C@@]2(C(=O)OC)C(=C[C@H](COCc3ccccc3)O[C@@H]2C)N(CCC2=CCCCC2)C1=O | x | 4.9 | 3.5 | 1.5 | x | x | x
Cn1cccc1[C@]1(O)C(=O)Nc2ccc(F)cc21 | x | 7.6 | x | 0.2 | x | x | x
O=C(NCc1ccccc1)[C@H]1CCCN1C(=O)[C@H]1CCCN1C(=O)N1CCCCC1 | x | 1.3 | -0.2 | -0.3 | x | x | x
COc1ccc(C(=O)NNC(=S)NC(=O)c2cccs2)cc1 | 2.2 | -5.2 | 23.3* | 3.5 | 2.2 | 3.3 | 29.6*
Cc1noc(C)c1COc1ccc(C(=O)NNC(=O)c2ccccc2O)cc1 | 4.8 | 5.0 | 25.0* | 11.0 | 24.6 | -1.1 | 26.2*
Cc1nc(N)sc1-c1csc(NCc2ccccc2)n1 | 3.2 | 20.4 | 11.6 | -1.1 | 23.0 | x | x
